Measurements published in ChEMBL document CHEMBL4842318, “A γ-lactam siderophore antibiotic effective against multidrug-resistant Pseudomonas aeruginosa, Klebsiella pneumoniae, and Acinetobacter spp” (Eur J Med Chem, 2021).
≈ marks a conversion by molar mass, not a printed value. Blank lines part the entries; values can stand above or below the molecule they belong to.

Key:
Pseudomonas aeruginosa [1] = test: Antibacterial activity against wild type Pseudomonas aeruginosa isolate PR-545 assessed as inhibition of bacterial growth by microdilution method; assay type: functional
In short: (§1)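 Broth microdilution MIC in iron-depleted (Chelex resin-treated) cation-adjusted Mueller-Hinton broth, following the protocol used for siderophore-containing antibiotics. Inoculum was lowered to 6 × 10^4 cfu/mL.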

Pseudomonas aeruginosa [2] = test: Antibacterial activity against wild type Pseudomonas aeruginosa isolate PR-548 assessed as inhibition of bacterial growth by microdilution method; assay type: functional; in short: as §1
Pseudomonas aeruginosa [3] = test: Antibacterial activity against wild type Pseudomonas aeruginosa isolate PR-567 assessed as inhibition of bacterial growth by microdilution method; assay type: functional; in short: as §1
Pseudomonas aeruginosa [4] = test: Antibacterial activity against wild type Pseudomonas aeruginosa isolate PR-672 assessed as inhibition of bacterial growth by microdilution method; assay type: functional; in short: as §1
Pseudomonas aeruginosa [5] = test: Antibacterial activity against wild type Pseudomonas aeruginosa isolate PR-604 assessed as inhibition of bacterial growth by microdilution method; assay type: functional; in short: as §1
Pseudomonas aeruginosa [6] = test: Antibacterial activity against wild type Pseudomonas aeruginosa isolate PR-638 assessed as inhibition of bacterial growth by microdilution method; assay type: functional; in short: as §1
Pseudomonas aeruginosa [7] = test: Antibacterial activity against wild type Pseudomonas aeruginosa isolate PR-676 assessed as inhibition of bacterial growth by microdilution method; assay type: functional; in short: as §1
Pseudomonas aeruginosa [8] = test: Antibacterial activity against wild type Pseudomonas aeruginosa isolate PR-503 assessed as inhibition of bacterial growth by microdilution method; assay type: functional; in short: as §1
Pseudomonas aeruginosa [9] = test: Antibacterial activity against Pseudomonas aeruginosa isolate PR-564 leucine at 533 residue assessed as inhibition of bacterial growth by microdilution method; assay type: functional
In short: (§2)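 Broth microdilution in Chelex-treated, iron-depleted cation-adjusted Mueller-Hinton broth, following the protocol used for siderophore-containing antibiotics; inoculum lowered to 6 × 10^4 cfu/mL; MIC read as growth inhibition, in μg/mL.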

Pseudomonas aeruginosa [10] = test: Antibacterial activity against wild type Pseudomonas aeruginosa isolate PR-606 assessed as inhibition of bacterial growth by microdilution method; assay type: functional; in short: as §1
Pseudomonas aeruginosa [11] = test: Antibacterial activity against Pseudomonas aeruginosa isolate PR-627 leucine at 533 residue assessed as inhibition of bacterial growth by microdilution method; assay type: functional; in short: as §2
Pseudomonas aeruginosa [12] = test: Antibacterial activity against wild type Pseudomonas aeruginosa isolate PR-635 assessed as inhibition of bacterial growth by microdilution method; assay type: functional; in short: as §1
Pseudomonas aeruginosa [13] = test: Antibacterial activity against wild type Pseudomonas aeruginosa isolate PR-636 leucine at 533 residue assessed as inhibition of bacterial growth by microdilution method; assay type: functional; in short: as §1
Pseudomonas aeruginosa [14] = test: Antibacterial activity against wild type Pseudomonas aeruginosa isolate PR-651 leucine at 533 residue assessed as inhibition of bacterial growth by microdilution method; assay type: functional; in short: as §1
Pseudomonas aeruginosa [15] = test: Antibacterial activity against wild type Pseudomonas aeruginosa isolate PR-668 leucine at 533 residue assessed as inhibition of bacterial growth by microdilution method; assay type: functional; in short: as §1
Pseudomonas aeruginosa [16] = test: Antibacterial activity against wild type Pseudomonas aeruginosa isolate PR-673 leucine at 533 residue assessed as inhibition of bacterial growth by microdilution method; assay type: functional; in short: as §1
Pseudomonas aeruginosa [17] = test: Antibacterial activity against wild type Pseudomonas aeruginosa isolate PR-677 assessed as inhibition of bacterial growth by microdilution method; assay type: functional; in short: as §1
Pseudomonas aeruginosa [18] = test: Antibacterial activity against wild type Pseudomonas aeruginosa isolate PR-680 leucine at 533 residue assessed as inhibition of bacterial growth by microdilution method; assay type: functional; in short: as §1
Pseudomonas aeruginosa [19] = test: Antibacterial activity against wild type Pseudomonas aeruginosa isolate PR-688 leucine at 533 residue assessed as inhibition of bacterial growth by microdilution method; assay type: functional; in short: as §1
Pseudomonas aeruginosa [20] = test: Antibacterial activity against wild type Pseudomonas aeruginosa isolate PR-699 assessed as inhibition of bacterial growth by microdilution method; assay type: functional; in short: as §1
Pseudomonas aeruginosa [21] = test: Antibacterial activity against Pseudomonas aeruginosa AR-BANK#0229; assay type: functional; in short: as §2
[22] = Inhibition of Acinetobacter sp. strain ATCC 27244 PBP3 expressed in Escherichia coli BL21 (DE3) assessed as reduction in fluorescence intensity using Bocillin-protein as fluorescent substrate by SDS PAGE analysis
Acinetobacter baumannii [23] = test: Antibacterial activity against panel of 198 clinical isolates Acinetobacter baumannii assessed as inhibition of bacterial growth by microdilution method; assay type: functional
Acinetobacter baumannii [24] = test: Antibacterial activity against 98 member subset of carbapenem resistant Acinetobacter baumannii assessed as assessed as inhibition of bacterial growth by microdilution method; assay type: functional; in short: as §2
Acinetobacter baumannii [25] = test: Antibacterial activity against carbapenem resistant Acinetobacter baumannii isolate PR-314 assessed as bacterial growth inhibition by microdilution method; assay type: functional; in short: as §2
Acinetobacter baumannii [26] = test: Antibacterial activity against carbapenem resistant Acinetobacter baumannii isolate PR-319 assessed as bacterial growth inhibition by microdilution method; assay type: functional; in short: as §2
Acinetobacter baumannii [27] = test: Antibacterial activity against carbapenem resistant Acinetobacter baumannii isolate PR-325 assessed as bacterial growth inhibition by microdilution method; assay type: functional; in short: as §2
Acinetobacter baumannii [28] = test: Antibacterial activity against carbapenem resistant Acinetobacter baumannii isolate PR-326 assessed as bacterial growth inhibition by microdilution method; assay type: functional; in short: as §2
Acinetobacter baumannii [29] = test: Antibacterial activity against carbapenem susceptible Acinetobacter baumannii isolate PR-340 assessed as bacterial growth inhibition by microdilution method; assay type: functional; in short: as §1
Acinetobacter baumannii [30] = test: Antibacterial activity against carbapenem resistant Acinetobacter baumannii isolate PR-342 assessed as bacterial growth inhibition by microdilution method; assay type: functional; in short: as §2
Acinetobacter baumannii [31] = test: Antibacterial activity against carbapenem resistant Acinetobacter baumannii isolate PR-345 assessed as bacterial growth inhibition by microdilution method; assay type: functional; in short: as §2
Acinetobacter baumannii [32] = test: Antibacterial activity against carbapenem resistant Acinetobacter baumannii isolate PR-351 assessed as bacterial growth inhibition by microdilution method; assay type: functional; in short: as §2
Acinetobacter baumannii [33] = test: Antibacterial activity against carbapenem resistant Acinetobacter baumannii isolate PR-380 assessed as bacterial growth inhibition by microdilution method; assay type: functional; in short: as §2
Acinetobacter baumannii [34] = test: Antibacterial activity against carbapenem resistant Acinetobacter baumannii isolate PR-384 assessed as bacterial growth inhibition by microdilution method; assay type: functional; in short: as §2
Acinetobacter baumannii [35] = test: Antibacterial activity against carbapenem resistant Acinetobacter baumannii isolate PR-387 assessed as bacterial growth inhibition by microdilution method; assay type: functional; in short: as §2
Acinetobacter baumannii [36] = test: Antibacterial activity against carbapenem resistant Acinetobacter baumannii isolate PR-399 assessed as bacterial growth inhibition by microdilution method; assay type: functional; in short: as §2
Acinetobacter baumannii [37] = test: Antibacterial activity against carbapenem resistant Acinetobacter baumannii isolate PR-401 assessed as bacterial growth inhibition by microdilution method; assay type: functional; in short: as §2
Acinetobacter baumannii [38] = test: Antibacterial activity against carbapenem resistant Acinetobacter baumannii isolate PR-423 assessed as bacterial growth inhibition by microdilution method; assay type: functional; in short: as §2
Acinetobacter baumannii [39] = test: Antibacterial activity against carbapenem resistant Acinetobacter baumannii isolate PR-459 assessed as bacterial growth inhibition by microdilution method; assay type: functional; in short: as §2
Acinetobacter baumannii [40] = test: Antibacterial activity against carbapenem resistant Acinetobacter baumannii isolate PR-482 assessed as bacterial growth inhibition by microdilution method; assay type: functional; in short: as §2
[41] = Antibacterial activity against carbapenem susceptible Acinetobacter nosocomialis isolate PR-362 assessed as bacterial growth inhibition by microdilution method; assay type: functional; in short: as §1
[42] = Antibacterial activity against carbapenem susceptible Acinetobacter nosocomialis isolate PR-365 assessed as bacterial growth inhibition by microdilution method; assay type: functional; in short: as §1
[43] = Antibacterial activity against carbapenem susceptible Acinetobacter nosocomialis isolate PR-412 assessed as bacterial growth inhibition by microdilution method; assay type: functional; in short: as §1
[44] = Antibacterial activity against carbapenem susceptible Acinetobacter nosocomialis isolate PR-491 assessed as bacterial growth inhibition by microdilution method; assay type: functional; in short: as §1
Acinetobacter baumannii [45] = test: Antibacterial activity against carbapenem susceptible Acinetobacter baumannii isolate PR-434 assessed as bacterial growth inhibition by microdilution method; assay type: functional; in short: as §1
Acinetobacter baumannii [46] = test: Antibacterial activity against carbapenem susceptible Acinetobacter baumannii isolate PR-452 assessed as bacterial growth inhibition by microdilution method; assay type: functional; in short: as §1
Acinetobacter baumannii [47] = test: Antibacterial activity against carbapenem susceptible Acinetobacter baumannii isolate PR-464 assessed as bacterial growth inhibition by microdilution method; assay type: functional; in short: as §1

Structure (SMILES): CC(C)(O/N=C(\C(=O)N[C@H]1CN2CC(C(=O)NCCN3C(=O)c4cc(O)c(O)cc4C3=O)=C(C(=O)O)N2C1=O)c1csc(N)n1)C(=O)O (stereo in doubt)
MIC (Pseudomonas aeruginosa [1]): ≤ 0.25 µg/mL
MIC (Pseudomonas aeruginosa [2]): ≤ 0.25 µg/mL
MIC (Pseudomonas aeruginosa [3]): ≤ 0.25 µg/mL
MIC (Pseudomonas aeruginosa [4]): ≤ 0.25 µg/mL
MIC (Pseudomonas aeruginosa [5]): ≤ 0.25 µg/mL
MIC (Pseudomonas aeruginosa [6]): > 16 µg/mL
MIC (Pseudomonas aeruginosa [7]): 16 µg/mL (≈ 23.3 µM)
MIC (Pseudomonas aeruginosa [8]): 16 µg/mL (≈ 23.3 µM)
MIC (Pseudomonas aeruginosa [9]): > 16 µg/mL
MIC (Pseudomonas aeruginosa [10]): 16 µg/mL (≈ 23.3 µM)
MIC (Pseudomonas aeruginosa [11]): > 16 µg/mL
MIC (Pseudomonas aeruginosa [12]): 16 µg/mL (≈ 23.3 µM)
MIC (Pseudomonas aeruginosa [13]): > 16 µg/mL
MIC (Pseudomonas aeruginosa [14]): > 16 µg/mL
MIC (Pseudomonas aeruginosa [15]): > 16 µg/mL
MIC (Pseudomonas aeruginosa [16]): > 16 µg/mL
MIC (Pseudomonas aeruginosa [17]): 16 µg/mL (≈ 23.3 µM)
MIC (Pseudomonas aeruginosa [18]): > 16 µg/mL
MIC (Pseudomonas aeruginosa [19]): > 16 µg/mL
MIC (Pseudomonas aeruginosa [20]): > 16 µg/mL
MIC (Pseudomonas aeruginosa [21]): 0.25 µg/mL (≈ 0.364 µM)

IC50 [22]: 2.3 µM
Structure (SMILES): C[C@@H](O)[C@H]1C(=O)N2C(C(=O)O)=C(S[C@@H]3CN[C@H](CNS(N)(=O)=O)C3)[C@H](C)[C@H]12 [DORIPENEM]

Structure (SMILES): C[C@@H](O)[C@H]1C(=O)N2C(C(=O)O)=C(S[C@@H]3CN[C@H](C(=O)N(C)C)C3)[C@H](C)[C@H]12 [MEROPENEM]
MIC50 (Acinetobacter baumannii [23]): 8 µg/mL (≈ 20.9 µM)
MIC90 (Acinetobacter baumannii [23]): > 64 µg/mL
MIC90 (Acinetobacter baumannii [24]): > 64 µg/mL

Structure (SMILES): C[C@H]1[C@H](NC(=O)/C(=N\OC(C)(C)C(=O)O)c2csc(N)n2)C(=O)N1S(=O)(=O)O [AZTREONAM]
MIC50 (Acinetobacter baumannii [24]): > 32 µg/mL
MIC90 (Acinetobacter baumannii [24]): > 32 µg/mL

Structure (SMILES): CC1(C)[C@H](C(=O)O)N2C(=O)C[C@H]2S1(=O)=O [SULBACTAM]
MIC (Acinetobacter baumannii [25]): 16 µg/mL
MIC (Acinetobacter baumannii [26]): > 32 µg/mL
MIC (Acinetobacter baumannii [27]): 32 µg/mL
MIC (Acinetobacter baumannii [28]): 2 µg/mL
MIC (Acinetobacter baumannii [29]): 4 µg/mL
MIC (Acinetobacter baumannii [30]): > 32 µg/mL
MIC (Acinetobacter baumannii [31]): 16 µg/mL
MIC (Acinetobacter baumannii [32]): 16 µg/mL
MIC (Acinetobacter baumannii [33]): 16 µg/mL
MIC (Acinetobacter baumannii [34]): 16 µg/mL
MIC (Acinetobacter baumannii [35]): 16 µg/mL
MIC (Acinetobacter baumannii [36]): 16 µg/mL
MIC (Acinetobacter baumannii [37]): 16 µg/mL
MIC (Acinetobacter baumannii [38]): 16 µg/mL
MIC (Acinetobacter baumannii [39]): 32 µg/mL
MIC (Acinetobacter baumannii [40]): 32 µg/mL
MIC [41]: 1 µg/mL
MIC [42]: 1 µg/mL
MIC [43]: 2 µg/mL
MIC [44]: 2 µg/mL
MIC (Acinetobacter baumannii [45]): 8 µg/mL
MIC (Acinetobacter baumannii [46]): 1 µg/mL
MIC (Acinetobacter baumannii [47]): 1 µg/mL

Structure (SMILES): CC(C)(O/N=C(\C(=O)N[C@@H]1C(=O)N2C(C(=O)[O-])=C(C[n+]3ccccc3)CS[C@H]12)c1csc(N)n1)C(=O)O [CEFTAZIDIME]
MIC50 (Acinetobacter baumannii [23]): 64 µg/mL (≈ 117 µM)
MIC90 (Acinetobacter baumannii [23]): > 64 µg/mL
MIC50 (Acinetobacter baumannii [24]): > 64 µg/mL
MIC90 (Acinetobacter baumannii [24]): > 64 µg/mL
